From ChEMBL document CHEMBL1125422, “Low molecular weight proteins as carriers for renal drug targeting. Preparation of drug-protein conjugates and drug-spacer derivatives and their catabolism in renal cortex homogenates and lysosomal lysates” (J Med Chem, 1992)

How the values were obtained:
Rattus norvegicus [1] = species: Rattus norvegicus; experiment: (§1) Lysozyme-conjugated prodrugs: in vitro stability at pH 5; type: functional
Method in brief: (§2)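 Conjugate incubated 24 h in pH 5.0 buffer, pH 7.4 buffer, or plasma buffered at pH 7.4. Samples were deproteinized with ACN, MeOH or 2 N HCl, centrifuged, and analyzed by RP-HPLC against an internal standard. Release is % parent drug = parent/(parent + derivative) from IS-normalized peak-area ratios, mean of at least two separate incubations.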

Rattus norvegicus [2] = species: Rattus norvegicus; experiment: Lysozyme-conjugated prodrugs: in vitro stability in lysosomal lysate at pH 7.4; type: functional
Method in brief: (§3)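 Lysosomes isolated from pooled male Wistar rat kidney cortex by differential centrifugation, then lysed by 10 freeze–thaw cycles in liquid N2. 100 μL lysate diluted to 1.0 mL with 0.1 M phosphate buffer, pH 5.0 or 7.4. Samples were deproteinized and analysed by RP-HPLC against an internal standard. Parent drug released after 24 h, as a percentage, mean of ≥2 incubations.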

Rattus norvegicus [3] = species: Rattus norvegicus; experiment: Lysozyme-conjugated prodrugs: in vitro stability in buffered plasma at pH 7.4; type: functional; method in brief: as §2
Rattus norvegicus [4] = species: Rattus norvegicus; experiment: as §1; type: functional; method in brief: as §2; remark: listed apart in the source
Rattus norvegicus [5] = species: Rattus norvegicus; experiment: (§4) Lysozyme-conjugated prodrugs: in vitro stability at pH 7.4; type: functional; method in brief: as §2
Rattus norvegicus [6] = species: Rattus norvegicus; experiment: as §1; type: ADME; method in brief: as §2
Rattus norvegicus [7] = species: Rattus norvegicus; experiment: as §4; type: functional; method in brief: as §2; remark: listed apart in the source
Rattus norvegicus [8] = species: Rattus norvegicus; experiment: as §4; type: functional; method in brief: as §2; remark: listed apart in the source
Rattus norvegicus [9] = species: Rattus norvegicus; experiment: Lysozyme-conjugated prodrugs: in vitro stability in rat cortical homogenate at pH 7.4; type: functional
Method in brief: (§5)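 Renal cortices from three male Wistar rats were perfused, pooled, homogenized in 0.3 M sucrose and lysed by 10 freeze–thaw cycles. Conjugate was incubated with 250 μL homogenate in 0.1 M phosphate buffer, pH 5.0 or 7.4, to 1.0 mL for 24 h. Samples were deproteinized and analyzed by HPLC with internal standard. Release is % parent compound, mean of ≥2 incubations.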

Rattus norvegicus [10] = species: Rattus norvegicus; experiment: Lysozyme-conjugated prodrugs: in vitro stability in rat cortical homogenate at pH 5; type: functional; method in brief: as §5
Rattus norvegicus [11] = species: Rattus norvegicus; experiment: Lysozyme-conjugated prodrugs: in vitro stability in lysosomal lysate at pH 5; type: functional; method in brief: as §3
Rattus norvegicus [12] = species: Rattus norvegicus; experiment: as §4; type: functional; method in brief: as §2; remark: listed apart in the source
Rattus norvegicus [13] = species: Rattus norvegicus; experiment: as §4; type: functional; method in brief: as §2; remark: listed apart in the source
Rattus norvegicus [14] = species: Rattus norvegicus; experiment: as §1; type: functional; method in brief: as §2; remark: listed apart in the source

| Compound | Drug release (Rattus norvegicus [1]) | Drug release (Rattus norvegicus [2]) | Drug release (Rattus norvegicus [3]) | Drug release (Rattus norvegicus [4]) | Drug release (Rattus norvegicus [5]) | Drug release (Rattus norvegicus [6]) | Drug release (Rattus norvegicus [7]) | Drug release (Rattus norvegicus [8]) | Drug release (Rattus norvegicus [9]) | Drug release (Rattus norvegicus [10]) | Drug release (Rattus norvegicus [11]) | Drug release (Rattus norvegicus [12]) | Drug release (Rattus norvegicus [13]) | Drug release (Rattus norvegicus [14]) |
| --- | --- | --- | --- | --- | --- | --- | --- | --- | --- | --- | --- | --- | --- | --- |
| COc1ccc2cc([C@H](C)C(=O)O)ccc2c1 [NAPROXEN] | Stable | Stable | Stable | 0% | 0% | 0% | 0% | Stable | Stable | Stable | Stable | 0% | 0% | 0% |
| Nc1nc(N)c2nc(-c3ccccc3)c(N)nc2n1 | Stable |  |  |  |  |  |  | Stable | Stable | Stable |  |  |  |  |
| Nc1ccc2ccccc2c1 | Stable | Stable |  |  |  |  |  | Stable | Stable | Stable | Stable |  |  |  |
| COc1ccc2c(c1)c(CC(=O)O)c(C)n2C(=O)c1ccc(Cl)cc1 | Stable |  | Stable |  |  |  |  | Stable | Stable | Stable | Stable |  |  |  |
